Bioassay records: PubChem BioAssay, SRMLSC
Yeast life ext: extends the lifespan of yeast. S. cerevisiae growth with nicotinamide, OD615; deaD strain in restrictive glucose medium. AID 775. inhibition of the nicotinamide effect, % at 10 µM. hit rate 0.68% among 130,000;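 active means inhibition above a set limit, placed 3 SD over the median of all compounds, cut at about 26% in these data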;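 further: 0% = nicotinamide-treated wells and 100% = cells grown without nicotinamide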
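Material: Modified budding yeast, DeaD strain | Medium: Restrictive glucose medium | Probe or stimulus: 1.5 mM nicotinamide | Dosing: Single dose 10 µM compound, 0.25% DMSO | Times: 48 h at 30 °C | Technique: OD615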
RAM network inh: inhibitors of the yeast RAM network; AID 868; inhibition, % at 50 µM; hit rate 1.8% among 190,000; S. cerevisiae dse1pr::URA3 reporter, 5-FOA growth OD615, 2 d; analog-sensitive cbk1-as2 kinase mutant strain;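 active means inhibition above a set limit, 3 SD over mean compound inhibition, cut at about 8.4% in these data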;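 further: 0% = DMSO-only wells with no growth and 100% = 10 µM 1-NA-PP1 full growth; inhibition rescues growth on 5-FOA so higher OD means more RAM inhibition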
WT yeast gro inh: growth inhibition of WT yeast, mitochondrial fusion screen; mitochondrial fusion phenotypic screen, WT strain; inhibition, % at 10 µM; hit rate 2.1% among 190,000; AID 1362; in the data active means inhibition above about 58%; tested in S. cerevisiae
Yeast growth inh: reduces growth of yeast BB579 in restrictive medium; hit rate 0.51% among 140,000; inhibition, % at 10 µM; S. cerevisiae BB579 growth, OD615, 48 h;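 active means inhibition above a set limit, 3 SD over the mean compound inhibition, cut at about 44% in these data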
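Assay system – yeast BB579 (DeaD) · Dosing – single compound dose of 10 µM, 0.25% DMSO final · Detection – OD615 turbidity measurement · Buffer or medium – CSMM-D restrictive synthetic medium containing dextrose (glucose) · Benchmarks – positive control amphotericin B 10 µg/mL · Incubation – 48 h exposure, 30 °C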
* = called active by the depositor; nt = not tested or not shown. Compounds with a hit are over-represented: about 4.3% of the library has one in this group of screens.

SMILES	Yeast life ext	RAM network inh	WT yeast gro inh	Yeast growth inh
Cc1ccccc1Cn1c(Cc2ccccc2)nc2ccccc21	-10	1	77*	-24
Cc1ccc(-c2ncccc2OC(=O)C23CC4CC(CC(C4)C2)C3)cc1	-10	4	73*	-19
O=C(Cn1nc(-c2cccc([N+](=O)[O-])c2)c2ccccc2c1=O)NCC1CCCO1 (centres undefined)	nt	2	-2	nt
CCCCCC(=O)NNC(=O)c1c(O)c2ccccc2n(CC)c1=O	nt	3	-14	nt
CCCCC(CC)CNC(=O)Cn1c(=S)[nH]c2ncccc2c1=O (centres undefined)	nt	3	-20	nt
COc1ccc(/C=C/C(=O)Nc2cccc(S(=O)(=O)N3CCCC3)c2)cc1OC	nt	8.5*	6	nt
Cc1c(C)c2cc(Cl)c(O)c(CN3CCCC(C)C3)c2oc1=O (centres undefined)	2	-1	66*	-61
CC(=O)n1cc(-c2ccncc2)c2ccccc21	-16	0	4	12
Cc1ccc2nc(Cl)c(/C=N/NC(=O)[C@H]3C[C@@H]3c3ccccc3)cc2c1	-5	3	16	-6
CCOC(=O)Cc1csc(NC(=O)NC2(C(F)(F)F)Oc3ccc(Cl)cc3O2)n1 (centres undefined)	0	3	23	-81
CCOC(=O)N1CCN(S(=O)(=O)c2ccc(C)cc2)C1c1ccc(OC)cc1 (centres undefined)	7	7	85*	1
CN1CCN(c2nc(-c3ccccc3)nc(-c3ccccc3)c2C#N)CC1	nt	3	73*	nt
O=C(c1ccco1)n1nc(-c2ccccc2)nc1NCc1ccco1	-3	3	-7	-34
CCCCCCCCNC(=O)/C(C#N)=C/c1ccc2c(c1)OCCO2	5	9.4*	-16	-24
CCC1CC2CC(NC(C)=O)C1C2 (centres undefined)	-7	1	-8	-14
CCN(CC)C(=O)Cn1c(=O)n(-c2ccc(CC(=O)NCc3ccccc3)cc2)c(=O)c2sccc21	nt	0	-14	nt
CCOC(=O)c1cc(CC)sc1NC(=O)c1cc(OC)c(OC)c(OC)c1	-9	11*	-3	-104
Cc1cccc(NC(=S)c2nc3ccccc3s2)c1	-14	3	67*	-30
CC(C)N(C(=S)NC1CCCCC1)c1ccccc1	nt	1	59*	nt
COc1cccc(C(=O)Oc2cc(N)n(S(=O)(=O)c3ccc(C)cc3)n2)c1OC	68*	9.1*	-7	-37
CC(=O)c1cccc(NC(=S)NCCCCc2ccccc2)c1	-4	4	11	4
O=C(NNc1ccccc1Br)C(O)(c1cccc(C(F)(F)F)c1)c1cccc(C(F)(F)F)c1	3	4	-3	-56
Fc1ccc(C2=NN(c3ccccc3)C(c3ccco3)C2)cc1 (centres undefined)	nt	3	50	nt
CCOC(=O)CC(NC(=O)Cc1ccc(F)cc1)c1ccccc1Cl (centres undefined)	-3	4	11	-9
Nc1nc(-c2ccccc2)c(N=Nc2cccc3ccccc23)s1	3	5	89*	-38
SMILES	Yeast life ext	RAM network inh	WT yeast gro inh	Yeast growth inh
c1ccc2c(CSc3ncnc4nc[nH]c34)cccc2c1	nt	3	65*	nt
COc1cc(CNc2ccc(CNc3ncn[nH]3)cc2)ccc1OCC(=O)NC(C)(C)C	1	2	18	-25
O=C(COC(=O)c1ccccc1Nc1ccccc1)c1ccccc1	-12	9.8*	41	-6
CCN1/C(=C/c2ccc3cc(C)cc(C)c3[n+]2CC)Sc2cc(C)ccc21	nt	-1	95*	nt
O=C(c1ccc(F)cc1)N1CCN(c2cc(N3CCCCC3)c(F)cc2[N+](=O)[O-])CC1	-4	3	37	-41
O=c1c2cn[nH]c2nc(SCc2cc(=O)n3cc(Br)ccc3n2)n1-c1ccc(Br)cc1	nt	7	3	nt
CC(C)SC1=NC(C)(C)C=C(/C=C/c2c(Cl)cccc2Cl)N1	-2	0	66*	-25
CCn1c(/N=C/c2ccccc2NS(=O)(=O)c2ccc(C)cc2)nc2ccccc21	50*	0	23	-5
c1ccc(-c2ccc(-c3nc(-c4ccccn4)no3)cc2)cc1	-10	6	78*	-6
Clc1cccc(-c2cc3nc4c(c(N5CCN(c6cnccn6)CC5)n3n2)CCCC4)c1	nt	1	70*	-31
CCOC(=O)c1cnc(-n2nc(C)cc2C)nc1NC	-23	-1	-37	-10
CC(C)Oc1cc(O)c2c(=O)c(-c3ccc(O)cc3)coc2c1	-15	-1	36	-12
COc1cc(NC(=O)c2cccc(Br)c2)nc(OC)n1	nt	0	0	nt
Cc1nc(NC2=NCN(C3CCCCC3C)CN2)nc2ccccc12 (centres undefined)	-17	1	86*	-55
